NTR1 agonist: activates human neurotensin receptor 1. NTR1-U2OS beta-arrestin-GFP spot imaging, agonist mode. 0.17% of 330,000 active. AID 493036. activation, % at 20 µM. P30989;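 active means activation at or above 40% of the spot to cytoplasm intensity ratio, with at least 20 cells analyzed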;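 further: 0% = DMSO without peptide and 100% = 100 nM NTR1 peptide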
PREPL inh: inhibitors of human prolyl oligopeptidase-like enzyme PREPL | Q4J6C6 | recombinant PREPL, fluorescence polarization activity-based probe | inhibition, % at 5.96 µM | 0.68% of 320,000 active | AID 2751; in the data active means inhibition above about 43%;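 further: 0% = enzyme with DMSO and 100% = wells lacking enzyme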
m5-HT2A agonist: mouse HTR2A agonism via beta-arrestin recruitment. P35363. CHO-K1 mHTR2A beta-arrestin complementation, luminescence; percent of 30 µM serotonin response. activation, % at 7.6 µM. 0.66% of 360,000 active. AID 624169;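 active means activation above a run cutoff, the mean activation of all tested compounds plus 3 SD, cut at about 14% in these data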;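 further: 0% = plate median of compound wells and 100% = 30 µM serotonin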
MC4R antagonist: human MC4R antagonism in cAMP assay. P32245. MC4R-expressing cells, MTII-stimulated cAMP, LANCE TR-FRET. inhibition, % at 6.5 µM. 0.48% of 360,000 active;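 active means inhibition above its plate's cutoff, the mean of tested wells on that plate plus 3 SD, cut at about 29% in these data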;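 further: 0% = Melanotan II alone and 100% = Melanotan II plus saturating MCL0020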
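System: U2OS-MC4R stable cell line; Technique: Eu-cAMP/anti-cAMP TR-FRET, emission 671 nm; Repeats: single well per compound; Also added: Melanotan II; Dosing: one concentration, 6.5 µM nominal; Schedule: 30-min compound, 1-h challenge, 1-h detection, room temperature.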
MC4R barr agon: agonists of human melanocortin 4 receptor (MC4R) beta-arrestin; P32245; 0.98% of 360,000 active; AID 540308; activation, % at 8.9 µM; U2OS MC4R beta-arrestin complementation, luminescence; percent of melanotan II response, DMSO zero;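 active means activation above a per-plate cutoff, the mean activation of sample wells on that plate plus 3 SD, cut at about 8% in these data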
Lipid droplet: hepatic lipid droplet formation modulation | AML12 mouse hepatocytes, oleate lipid droplets, BODIPY imaging | 0.4% of 240,000 active | AID 1656 | inhibition, % at 6.5 µM;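 active means lipid droplet intensity inhibited by at least 50%, with more than 500 cells counted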
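Assay system: AML12 mouse liver cells | Compound dosing: One dose, 6.5 µM compound | Read-out basis: Droplet intensity reduction, % inhibition | Measured by: Fluorescence imaging, 20x objective, two fields per well | Schedule: Overnight treatment with compound plus oleate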
Starred values were filed as active, the others as inactive; x = no result given. The list is not random: actives were taken first. Their share in the collection is about 2.7%.

SMILES	NTR1 agonist	PREPL inh	m5-HT2A agonist	MC4R antagonist	MC4R barr agon	Lipid droplet
Oc1cccc2ccc(Nc3ccccn3)nc12	2	-5	-14	3	8.7*	9
S=c1[nH]nc(Cc2ccccc2)n1Cc1ccco1	3	3	15*	-2	-1	11
COc1ncnc2c1ncn2CCCNCC(c1ccccc1)c1ccccc1	x	x	3	2	0	x
COCc1cc(C)nc2sc(C(=O)NCCO)c(-n3cccc3)c12	0	13	0	-3	-1	2
CN(C)C(=O)c1cccc(-c2cnc3c(NC=O)cc(-c4ccc(N(C)C)cc4)cn23)c1	x	x	-5	-18	8.6*	x
CCC(CO)Oc1cc(NCc2ccncc2)c2ncn(C(C)C)c2c1 (configuration not stated)	-1	3	3	11	1	x
O=c1oc(-c2ccco2)nc2sc3c(c12)CCCC3	1	72*	-1	11	-1	7
FC(F)(F)c1cccc(N2CCN(C(=S)NC3CCCC3)CC2)c1	2	14	2	11	8.3*	-14
O=C1CCC(=O)N1CC(=O)N1CCCc2ccccc21	0	1	3	3	0	x
Cc1ccccc1/C=N/Nc1ccnc2cc(Cl)ccc12	x	13	-1	-2	8.5*	3
O=C1C=CC(=O)N1c1ccccc1N1C(=O)C=CC1=O	x	x	7	37*	-4	x
COc1ccccc1NC(=S)NCc1ccc2c(c1)cc(C)n2C	1	35	-1	1	-2	-2
CCOc1ccc(CCNC(=O)COC(=O)c2cccc(OC)c2O)cc1OCC	0	-3	-1	10	1	39
COc1ccc(-c2c(C)nc(N)nc2-c2ccc(OCc3ccc(C)cc3)cc2O)cc1OC	9	34	-1	4	9.6*	7
CCOc1cc(/C=C2/C(=N)N3C(=NC2=O)SN=C3S(=O)(=O)CC)ccc1OC(=O)c1ccco1	1	36	5	-3	-3	-7
Clc1ccc(CSc2nnc(-c3c[nH]c4ccccc34)o2)cc1	14	11	2	9	8.6*	-1
OCCC1CN(Cc2cccn2-c2ccccn2)CCN1C1CCCC1 (configuration not stated)	0	5	-5	1	-2	-5
COc1cc(C[C@@H]2C(=O)OC[C@H]2Cc2ccc(OC)c(OC)c2)ccc1O	3	2	16*	-2	-1	x
CCOc1ccc(CCN2C(=S)N([C@@H](CC(C)C)CN3CCCC3CN3C(=S)NC[C@@H]3Cc3ccc(O)cc3)C[C@@H]2CC(C)C)cc1 (some centres not stated)	x	x	-9	7	-2	x
C(=Nc1cccc2c(N=Cc3ccco3)cccc12)c1ccco1	0	55*	-2	-1	-3	21
COc1cccc(N2CCN(CC(=O)NC3=Nc4ccccc4N=C(C)C3c3ccccc3)CC2)c1 (configuration not stated)	7	30	-1	-1	-2	-22
Cc1ccc(S(=O)(=O)N2C[C@H]3[C@H]4C(=O)N(c5ccccc5)C(=O)[C@H]4C[C@H](OC(=O)NC4CCCC4)[C@@]3(O)C2)cc1	x	x	5	4	0	x
NC(Cc1ccc(Cl)cc1)c1csc(NC(=O)NCC2CCCCC2)n1 (configuration not stated)	x	x	-1	8	8.5*	x
COc1ccc2c(c1)c(N=NC(N)=S)c(O)n2CC(=O)c1ccccc1	1	19	-5	-1	12*	x
CCCCCCCCOC(=O)CCc1c(C)[nH]c(=S)[nH]c1=O	2	9	12	1	9.0*	x
O=C(Nc1cccc(C(F)(F)F)c1)c1ccc2nc(-c3ccco3)c(-c3ccco3)nc2c1	2	29	16*	-4	1	20
COc1cc2ccccc2cc1C(=O)N1CC(C)CC(C)C1 (configuration not stated)	2	0	-6	0	0	1
CCOc1ccc(NS(=O)(=O)c2ccc(C(=O)N3CCN(c4ncccn4)CC3)cc2)cc1	1	-21	10	5	-1	-13

High-throughput results as filed in PubChem BioAssay.
